Data published in ChEMBL document CHEMBL3822361, “Novel 1,6-naphthyridin-2(1H)-ones as potential anticancer agents targeting Hsp90” (Eur J Med Chem, 2016).
pIC50: −log10 of the molar value. Calls of active or inactive are those of the source. No cut-off for these calls is given here.

Assays:
MDA-MB-468 [1] = assay: Antiproliferative activity against human MDA-MB-468 cells measured after 48 hrs by MTT assay; assay type: functional, cell-based; conditions: MDA-MB-468, 48 h
In short: (§1)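 Cells grown in DMEM with 2 mM L-glutamine, penicillin/streptomycin and 5% FBS at 37 °C, 5% CO2; seeded 6000/well in 96-well plates, attached 24 h. Compounds added over a concentration range in DMSO (1% final), 48 h. MTT (2.5 mg/mL in PBS) added for 3.5 h, formazan dissolved in DMSO, OD 570 nm. Growth relative to 1% DMSO; IC50 from separate triplicate experiments.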

MCF7 [2] = assay: Antiproliferative activity against human MCF7 cells measured after 48 hrs by MTT assay; assay type: functional, cell-based; conditions: MCF7, 48 h; in short: as §1
MDA-MB-468 [3] = assay: Effect on actin level in human MDA-MB-468 cells at 1.5 times IC50 measured after 48 hrs by western blot analysis; assay type: cell-based; conditions: mda-mb-468, 48 h
In short: (§2)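 Cells seeded in 6-well plates, 24 h at 37 °C, 5% CO2, then exposed 48 h to compound or 17-AAG in DMSO (1% final) or to vehicle. Lysed 2 h on ice in buffer with protease and phosphatase inhibitors, sonicated, protein measured by BCA. Equal protein run on SDS-PAGE, moved to PVDF, primary antibodies overnight at 4 °C, HRP secondary 1 h, ECL chemiluminescence.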

[4] = target: T1, Heat shock protein HSP90 (Homo sapiens) (UniProt P07900+P08238); assay: Inhibition of HSP90 in human MCF7 cells assessed as Raf-1 protein degradation at 1.5 times IC50 measured after 48 hrs by western blot analysis; assay type: cell-based; in short: as §2
MDA-MB-468 [5] = assay: Effect on cell cycle in human MDA-MB-468 cells assessed as accumulation at subG1-phase at 15 uM measured after 48 hrs by propidium iodide staining-based FACS analysis; assay type: functional
In short: (§3)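 MDA-MB-468 seeded 40,000/well in 24-well plates, 24 h at 37 °C, 5% CO2, then treated 48 h with compounds in DMSO (1% final). Cells trypsinized, washed in PBS, fixed in 70% ethanol, rehydrated in PBS, stained with propidium iodide in PBS. Phase distribution (G1, S, G2/M, polyploid, subG1) read by flow cytometry.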

MDA-MB-468 [6] = assay: Induction of apoptosis in human MDA-MB-468 cells assessed as mortality at 15 uM measured after 48 hrs by Annexin V-FITC/propidium iodide staining-based flow cytometry; assay type: functional; conditions: MDA-MB-468, 48 h
In short: (§4)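 MDA-MB-468 cells seeded in wells, held 24 h at 37 °C in 5% CO2, then exposed to compound in DMSO (1% DMSO final) for 48 h. Floating and trypsinised adherent cells pooled, PBS-washed, stained with annexin V-FITC plus propidium iodide in binding buffer 15 min on ice in the dark. Flow cytometry, ≥10 000 events per sample; annexin V-positive cells scored apoptotic.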

[7] = target: T1, Heat shock protein HSP90 (Homo sapiens); assay: Inhibition of HSP90 in human MCF7 cells assessed as induction of prosurvival heat shock response at 1.5 times IC50 measured after 48 hrs by Western blot analysis; assay type: cell-based; in short: as §2
MCF7 [8] = assay: Effect on actin level in human MCF7 cells at 1.5 times IC50 measured after 48 hrs by western blot analysis; assay type: cell-based; conditions: mcf7, 48 h; in short: as §2
[9] = target: T1, Heat shock protein HSP90 (Homo sapiens); assay: Inhibition of HSP90 in human MCF7 cells assessed as ER-alpha protein degradation at 1.5 times IC50 measured after 48 hrs by western blot analysis; assay type: cell-based; in short: as §2
MCF7 [10] = assay: Effect on HSP90 level in human MCF7 cells at 1.5 times IC50 measured after 48 hrs by western blot analysis; assay type: cell-based; conditions: mcf7, 48 h; in short: as §2
MDA-MB-468 [11] = assay: Effect on HSP90 level in human MDA-MB-468 cells at 1.5 times IC50 measured after 48 hrs by western blot analysis; assay type: cell-based; conditions: mda-mb-468, 48 h; in short: as §2
MDA-MB-468 [12] = assay: Cell cycle arrest in human MDA-MB-468 cells at 15 uM measured after 48 hrs by propidium iodide staining-based FACS analysis; assay type: functional; in short: as §3
[13] = target: T1, Heat shock protein HSP90 (Homo sapiens); assay: Inhibition of HSP90 in human MCF-7 cells assessed as ER-alpha protein degradation at 1.5 times IC50 measured after 48 hrs by western blot analysis
[14] = target: T1, Heat shock protein HSP90 (Homo sapiens); assay: Inhibition of HSP90 in human MDA-MB-468 cells assessed as Raf-1 protein degradation at 1.5 times IC50 measured after 48 hrs by western blot analysis; assay type: cell-based; in short: as §2
MDA-MB-468 [15] = assay: Induction of apoptosis in human MDA-MB-468 cells at 2 uM measured after 48 hrs by Annexin V-FITC/propidium iodide staining-based flow cytometry; assay type: functional, cell-based
In short: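 Cells incubated 24 h at 37 °C, 5% CO2, then given compounds in DMSO (1% final) for 48 h. Floating and trypsinized adherent cells pooled, PBS-washed, stained with annexin V-FITC plus propidium iodide in binding buffer, 15 min on ice in the dark. Flow cytometry, ≥10 000 events per sample; annexin V-positive cells scored as apoptotic.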

MDA-MB-468 [16] = assay: Effect on cell cycle distribution in human MDA-MB-468 cells assessed as accumulation at G2/M-phase at 2 uM measured after 48 hrs by propidium iodide staining-based flow cytometry; assay type: functional; in short: as §3
MDA-MB-468 [17] = assay: Cell cycle arrest in human MDA-MB-468 cells at 10 uM measured after 48 hrs by propidium iodide staining-based FACS analysis; assay type: functional; in short: as §3
MDA-MB-468 [18] = assay: Induction of apoptosis in human MDA-MB-468 cells assessed as mortality at 10 uM measured after 48 hrs by Annexin V-FITC/propidium iodide staining-based flow cytometry; assay type: functional; conditions: MDA-MB-468, 48 h; in short: as §4
MDA-MB-468 [19] = assay: Effect on cell cycle in human MDA-MB-468 cells assessed as accumulation at subG1-phase at 10 uM measured after 48 hrs by propidium iodide staining-based FACS analysis; assay type: functional; in short: as §3

SMILES	pIC50 (MDA-MB-468 [1])	pIC50 (MCF7 [2])	Activity (MDA-MB-468 [3])	inhibition [4]	Activity (MCF7 [8])	inhibition [9]	Activity (MCF7 [10])	Activity (MDA-MB-468 [11])	inhibition [13]	inhibition [14]	other results
COc1cccc(C(=O)Nc2cc3cnc(NCCN(C)C)cc3n(C)c2=O)c1	4.76	4.36									
CN(C)CCNc1cc2c(cn1)cc(NC(=O)c1ccc(N)cc1)c(=O)n2C	4.69	4.25									
Cn1c(=O)c(NC(=O)c2ccccc2)cc2cnc(NCCN3CCOCC3)cc21	< 4.00	< 4.00									
Cn1c(=O)c(NC(=O)c2ccc(N)cc2)cc2cnc(NCCN3CCOCC3)cc21	< 4.00	< 4.00									
Cn1c(=O)c(NC(=O)/C=C/c2ccccc2)cc2cnc(NCCN3CCOCC3)cc21	< 4.00	< 4.00									
COc1ccc(C(=O)Nc2cc3cnc(N4CCN(C)CC4)cc3n(C)c2=O)cc1	4.90	4.45									
COc1cccc(C(=O)Nc2cc3cnc(NCCN4CCOCC4)cc3n(C)c2=O)c1	< 4.00	< 4.00									
Cn1c(=O)c(NC(=O)c2cccc(-c3ccccc3)c2)cc2cnc(N3CCN(CCO)CC3)cc21	4.83	4.82	Non-toxic	Active	Non-toxic	Active	Toxic	Toxic	Active	Active	Activity (MDA-MB-468 [5]): Active; mortality at 15 µM (MDA-MB-468 [6]): 80%; inhibition [7]: Active; Activity (MDA-MB-468 [12]): inactive
CN(C)CCNc1cc2c(cn1)cc(NC(=O)c1ccc(Cl)cc1)c(=O)n2C	5.79	5.51	Non-toxic	Active	Non-toxic	Active	Non-toxic	Non-toxic	Active	Active	Activity (MDA-MB-468 [15]): Active; Activity (MDA-MB-468 [16]): Active
Cn1c(=O)c(NC(=O)c2ccc(O)cc2)cc2cnc(NCCN3CCOCC3)cc21	< 4.00	< 4.00									
CC(=O)Nc1cc2cnc(NCCN3CCOCC3)cc2n(C)c1=O	< 4.00	< 4.00									
CCCNc1cc2c(cn1)cc(NC(=O)c1cccc(-c3ccccc3)c1)c(=O)n2C	5.73	5.22	Non-toxic	Active	Non-toxic	Active	Non-toxic	Non-toxic	Active	Active	Activity (MDA-MB-468 [15]): inactive; Activity (MDA-MB-468 [16]): Active
CN(C)CCNc1cc2c(cn1)cc(NC(=O)c1cccc(-c3ccccc3)c1)c(=O)n2C	5.77	5.71	Non-toxic	Active	Non-toxic	Active	Toxic	Toxic	Active	Active	inhibition [7]: Active; Activity (MDA-MB-468 [15]): Active; Activity (MDA-MB-468 [16]): inactive
COc1ccc(C(=O)Nc2cc3cnc(N4CCN(CCO)CC4)cc3n(C)c2=O)cc1	4.98	5.07	Non-toxic	Active	Non-toxic	Active	Non-toxic	Non-toxic	Active	Active	Activity (MDA-MB-468 [17]): inactive; mortality at 10 µM (MDA-MB-468 [18]): 40%; Activity (MDA-MB-468 [19]): Active
